In ChEMBL document CHEMBL1134055, “The synthesis of amino-acid functionalized beta-carbolines as topoisomerase II inhibitors” (2001) one finds Cell survival and DNA relaxation data, which are given here for three compounds.

Each structure is given as a SMILES string.

Assay [1] deals with PC-3. Put plainly: In vitro cell growth inhibition of PC3 cell line determined using Non-Radioactive Cell Proliferation Assay at a dose of 10 uM. The format is functional, Homo sapiens. The procedure, abridged: (§1)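 Tetrazolium-type colorimetric proliferation assay (CellTiter 96 AQueous, non-radioactive); cells treated at 10, 50 and 100 µM; read as percent cell survival. All points in quadruplicate. Vehicle control DMSO (0.20%); m-AMSA (20, 40 µM) as reference control.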

Assay [2] has as its system NCI-H520. Put plainly: In vitro cell growth inhibition of H520 cell line determined using non-radioactive cell proliferation assay at a dose of 50 uM. The format is functional, Homo sapiens. The method, boiled down: as §1
The subject of assay [3] is NCI-H520. The assay is described as follows: In vitro cell growth inhibition of H520 cell line determined using non-radioactive cell proliferation assay at a dose of 10 uM. The class given is functional, Homo sapiens. The method, boiled down:
as §1

Assay [4] deals with PC-3. The assay is described as follows: In vitro cell growth inhibition of PC3 cell line determined using non-radioactive cell proliferation assay at a dose of 100 uM. The class given is functional, Homo sapiens. The method, boiled down: as §1
The test system of assay [5] is NCI-H520. Put plainly: In vitro cell growth inhibition of H520 cell line determined using Non-Radioactive Cell Proliferation Assay at a dose of 100 uM. The format is functional, Homo sapiens. The procedure, abridged:
as §1

The subject of assay [6] is PC-3. Put plainly: In vitro cell growth inhibition of PC3 cell line determined using Non-Radioactive Cell Proliferation Assay at a dose of 50 uM. The class given is functional, Homo sapiens. The method, boiled down: as §1
Assay [7] has as its system NCI-H520. The assay is described as follows: In vitro cell growth inhibition of H520 cell line determined using non-radioactive cell proliferation assay at a dose of 100 uM. The class given is functional, Homo sapiens. The method, boiled down:
as §1

For assay [8], the system named is PC-3. The assay is described as follows: In vitro cell growth inhibition of PC3 cell line determined using non-radioactive cell proliferation assay at a dose of 50 uM. The class given is functional, Homo sapiens. The method, boiled down:
as §1

The test system of assay [9] is PC-3. Put plainly: In vitro cell growth inhibition of PC3 cell line determined using non-radioactive cell proliferation assay at a dose of 10 uM. The class given is functional, Homo sapiens. The procedure, abridged:
as §1

The nature of assay [10]: Inhibition of topo II-mediated DNA relaxation measured by topo II-mediated DNA relaxation assay; - indicates drug does not interaction with topo II. The class given is functional. The procedure, abridged: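 Relaxation of supercoiled plasmid pUC18 DNA (E. coli) by topo II (2.0 units per reaction) in Tris-Cl pH 8.0 buffer with KCl, MgCl2, ATP, DTT and BSA; 1 µL of 1 mM drug in 10% DMSO per 10 µL reaction, enzyme added last; 37 °C for 30-45 min. Stopped with sarkosyl buffer, chloroform/isoamyl alcohol extraction, 1% agarose gel, ethidium stain. Densitometric qualitative scoring; gels in triplicate.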

As for `COC(=O)[C@H](Cc1ccccc1)NC(=O)[C@@H]1Cc2c([nH]c3ccccc23)[C@@H](c2cc(OC)c(O)c(OC)c2)N1`, the Cell survival in the assay with PC-3 [1] is 97.8%; in the assay with NCI-H520 [2], 97.4%; in the assay with NCI-H520 [3], 59.4%; in the assay with PC-3 [4], 18%; with NCI-H520 [5], 14.8%; in the assay with PC-3 [6], 90.6%.

Consider `COC(=O)[C@H]1CCCN1C(=O)[C@@H]1Cc2c([nH]c3ccccc23)[C@@H](c2cc(OC)c(O)c(OC)c2)N1`, for which the Cell survival in the assay with NCI-H520 [7] worked out at 61%; in the assay on PC-3 [8], 99.4%; in the assay on NCI-H520 [2], 86.1%; with NCI-H520 [3], 94.3%; in the assay on PC-3 [4], 66.3%; in the assay on PC-3 [9], 98%.

For the compound `COC(=O)[C@@H]1CCCN1C(=O)[C@@H]1Cc2c([nH]c3ccccc23)[C@@H](c2cc(OC)c(O)c(OC)c2)N1`, the Cell survival is 83.4% in the assay on NCI-H520 [2]; 80.5% in the assay on NCI-H520 [3]; more than 100% in the assay on PC-3 [4]; 86.6% with NCI-H520 [5]; 96.8% in the assay with PC-3 [9]; 98.3% with PC-3 [6]. Further, the DNA relaxation result in assay [10] is on record as “drug does not interact with topo II”.
